Source: PubChem BioAssay
PG9 binder = binders of HIV-1 gp120 antibody PG9, primary screen, biochemical, TR-FRET | HIV-1 gp120 / PG9 antibody interaction | TR-FRET gp120-PG9 antibody binding | inhibition, % at 6.7 µM | 0.43% of 360,000 active; in the data active means inhibition above about 8.5%
NTR1 agonist = agonists of human NTR1, primary screen, imaging, U2OS cells, beta-arrestin-GFP, high content | NTR1-U2OS beta-arrestin-GFP spot imaging, agonist mode | activation, % at 20 µM | 0.17% of 330,000 active;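 active means activation at or above 40% of the spot to cytoplasm intensity ratio, with at least 20 cells analyzed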
MC4R barr agon = MC4R agonists recruiting beta-arrestin, primary screen, cell-based, luminescence, agonist arm of biased-ligand search. activation, % at 8.9 µM. U2OS MC4R beta-arrestin complementation; percent of melanotan II response, DMSO zero. 0.98% of 360,000 active. Melanocortin receptor 4 (Homo sapiens), P32245;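 active means activation above a per-plate cutoff, the mean activation of sample wells on that plate plus 3 SD, cut at about 8% in these data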
NR1D1 modulator = modulators of Rev-erb alpha DNA binding, primary screen, biochemical, FITC-DNA, fluorescence polarization, uHTS; activity, % at 10 µM; AID 1259318, 2017; Nuclear receptor subfamily 1 group D member 1 (Homo sapiens), P20393; 0.79% of 370,000 active; Rev-erbα–FITC-DNA binding, 90 min;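 active means activity above about 14%, limit read from the data; passing the limit was not always enough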
Target sequence (P20393 whole entry, looked up): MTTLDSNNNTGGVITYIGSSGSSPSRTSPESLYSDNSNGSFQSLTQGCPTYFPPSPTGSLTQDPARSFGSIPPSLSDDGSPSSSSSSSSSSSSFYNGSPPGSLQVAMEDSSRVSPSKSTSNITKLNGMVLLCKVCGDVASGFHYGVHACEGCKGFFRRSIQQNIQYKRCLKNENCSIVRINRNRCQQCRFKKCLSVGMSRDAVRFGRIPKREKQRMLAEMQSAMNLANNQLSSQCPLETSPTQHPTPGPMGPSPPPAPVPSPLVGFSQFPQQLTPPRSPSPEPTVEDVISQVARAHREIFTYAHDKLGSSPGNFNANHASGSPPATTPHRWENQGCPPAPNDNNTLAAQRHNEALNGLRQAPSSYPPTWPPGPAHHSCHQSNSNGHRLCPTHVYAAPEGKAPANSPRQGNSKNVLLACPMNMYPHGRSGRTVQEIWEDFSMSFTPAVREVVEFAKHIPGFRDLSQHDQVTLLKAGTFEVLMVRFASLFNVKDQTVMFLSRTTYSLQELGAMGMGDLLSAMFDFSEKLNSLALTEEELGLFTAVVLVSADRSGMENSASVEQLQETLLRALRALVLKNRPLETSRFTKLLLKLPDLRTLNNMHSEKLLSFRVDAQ
MC4R antag cAMP = MC4R antagonists of cAMP signaling, primary screen, cell-based, TR-FRET, antagonist arm of biased-ligand search; MC4R-expressing cells, MTII-stimulated cAMP, LANCE TR-FRET; inhibition, % at 6.5 µM; Melanocortin receptor 4 (Homo sapiens), P32245; 0.48% of 360,000 active; AID 540295, 2011;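 active means inhibition above its plate's cutoff, the mean of tested wells on that plate plus 3 SD, cut at about 29% in these data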
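system = U2OS cells with stable human MC4R expression | also added = Melanotan II challenge after compound preincubation | dosing = one concentration, 6.5 µM nominal | incubation = compound 30 min, challenge 1 h, detection 1 h | measured by = TR-FRET with Eu-cAMP and labeled anti-cAMP, 671 nm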
NTR1 ag conf = NTR1 agonists, single-dose retest, confirmation, imaging, U2OS cells, beta-arrestin-GFP, single concentration | shares compounds with NTR1 agonist | NTR1-U2OS beta-arrestin-GFP translocation imaging | activation, % at 20 µM | 38% of 480 active | AID 504550, 2011;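 active means mean activation at 20 µM of at least 40%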
U2OS cAMP counter = nonselective cAMP signaling inhibitors, parental cells, counter-screen for MC4R biased antagonist project, cell-based, TR-FRET, U2OS, forskolin, triplicate; shares compounds with MC4R antag cAMP; 26% of 1,600 active; inhibition, % at 6.5 µM; LANCE TR-FRET;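 active means mean inhibition over triplicates above the low-control well mean plus 3 SD, set per campaign, cut at about 13% in these data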;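 further: signal is single emission at 671 nm which falls as cellular cAMP rises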
MC4R cAMP antag = MC4R cAMP antagonists, retest, confirmation, cell-based, TR-FRET. inhibition, % at 6.5 µM. shares compounds with MC4R antag cAMP. MC4R-expressing cells, MTII-stimulated cAMP. 27% of 1,600 active; in the data active means inhibition above about 29%
Of the large screens only hits and unclear results are named; the others gave an inactive call (follow-up assays come after a bar, where shown). A selection: hits, their analogues and other compounds. The true share with any hit is near 2.5%.

CN(C)c1ccc(/C=C/c2cccc[n+]2[O-])cc1	none
CCOc1ccc(/C=C/[N+](=O)[O-])c2ccccc12	NTR1 agonist 80, MC4R antag cAMP 41 (no result: PG9 binder, NR1D1 modulator) | NTR1 ag conf 66 | U2OS cAMP counter inactive | MC4R cAMP antag inactive
CC(C)C[C@H](N)c1nnc(S(=O)(=O)Cc2ccc(F)cc2)o1	MC4R antag cAMP 43 (no result: PG9 binder, NR1D1 modulator) | U2OS cAMP counter 23 | MC4R cAMP antag 36
Cc1ccc(NC(=O)NC2CCCCCCC2)cc1C	none
COc1ccc(-c2csc(N3CCN(c4cc(C)nc5ccccc45)CC3)n2)cc1OC	NTR1 agonist 44 | NTR1 ag conf 42
Cc1cc2c(N=NC(=O)C3CC3c3ccccc3)c(O)[nH]c2cc1Br (stereo unspecified)	NTR1 agonist 42 | NTR1 ag conf inactive
Cc1ccc(S(=O)(=O)NCCC(=O)OCC(=O)N2CCCC2=O)cc1	none
CC(=O)Nc1nc(-c2ccc([N+](=O)[O-])cc2)cs1	none
COC(=O)[C@]12C[C@H](CC(=O)NCc3ccc(OC)c(OC)c3)C(=O)N(CCC3=CCCCC3)C1=C[C@H](C(C)(C)C)O[C@@H]2C	none (no result: NTR1 agonist, MC4R barr agon, MC4R antag cAMP)
COC(=O)[C@]1(Cc2ccccc2)NC=C(C(=O)c2ccccc2)[C@@H]1c1cccs1	none (no result: NTR1 agonist, MC4R barr agon, MC4R antag cAMP)
CC[C@@H](C(=O)[C@@H](C)[C@@H](O)[C@H](C)CCc1ccc(C)c(O)c1C(=O)O)[C@H]1O[C@](CC)([C@H]2CC[C@](O)(CC)[C@H](C)O2)C[C@@H]1C	NTR1 agonist 53, MC4R barr agon 89 | NTR1 ag conf 62
CC(C)(C)OC(=O)NCCCCCNC(=O)c1[nH]cnc1C(=O)N[C@@H](Cc1ccccc1)C(=O)OC(C)(C)C	NTR1 agonist 47 (no result: PG9 binder, NR1D1 modulator) | NTR1 ag conf inactive
O=S(=O)(c1ccc(N2CC=C(c3ccccc3)CC2)nc1)N1CCCC1	NTR1 agonist 50 | NTR1 ag conf inactive
C[C@@H]1CC=C[C@H]2[C@H]1C(=O)N(Cc1ccccc1)[C@H]2c1ccc2ccccc2c1Br	NTR1 agonist 43 | NTR1 ag conf inactive
Cc1cccc(NC(=O)c2nc[nH]c2C(=O)N[C@@H](Cc2ccccc2)C(=O)OC(C)(C)C)c1	NTR1 agonist 51 | NTR1 ag conf 53
CN(C)S(=O)(=O)c1ccc(-c2csc(N/N=C/c3ccc(O)cc3)n2)cc1	NTR1 agonist 52, MC4R barr agon 9.8, MC4R antag cAMP 32 | NTR1 ag conf 55 | U2OS cAMP counter inactive | MC4R cAMP antag 29
CCc1nonc1NC(=O)c1oc2ccccc2c1C	none
CC(=O)N1CCc2cc(S(=O)(=O)NCCC(=O)NCc3ccc(Cl)cc3)ccc21	none (no result: PG9 binder, NTR1 agonist, MC4R barr agon, MC4R antag cAMP)
COC(=O)[C@@]12CCCCC3=C1N(CCC3)C(=O)[C@H]2CC(=O)NCC12CC3CC(CC(C3)C1)C2	none (no result: PG9 binder, NTR1 agonist, MC4R barr agon, MC4R antag cAMP)
COc1cc(C(=O)N/N=C/c2ccc(OC(=O)c3ccccc3Cl)cc2)ccc1O	NTR1 agonist 49 | NTR1 ag conf inactive
C[C@H](NC(=O)c1nc[nH]c1C(=O)NCc1ccc(CNC(=O)OC(C)(C)C)cc1)C(=O)OCc1ccccc1	NTR1 agonist 55 | NTR1 ag conf 56
CC(C)(C)OC(=O)NCCCCCNC(=O)c1[nH]cnc1C(=O)Nc1ccc(Cl)cc1	NTR1 agonist 48 | NTR1 ag conf inactive
COc1ccc(C(C(=O)NC2CCCCC2)N(C(=O)CCl)c2ccc(OC)cc2)cc1 (stereo unspecified)	none (no result: PG9 binder, NR1D1 modulator)
Oc1ccc(Br)cc1/C=N/NC(=S)NCCc1ccccc1	NTR1 agonist 60 | NTR1 ag conf inactive
O=C1CC(c2ccccc2)Cc2nc3nc(C(F)(F)F)nn3cc21 (stereo unspecified)	NTR1 agonist 49 | NTR1 ag conf inactive
Cc1csc2nc(O)c(C(=O)NCCCc3ccccc3)c(=O)n12	none
Cc1cccc(-c2cccc3c4c([nH]c23)[C@@H]2C[C@H](N(C)C(=O)Nc3ccccc3)[C@H]([C@H](C)O)CN2CC4)c1	none (no result: PG9 binder, NTR1 agonist, MC4R barr agon, MC4R antag cAMP)
Cc1nc2ccc(C(=O)N3CCN(C(=O)OCc4ccccc4)CC3)cc2n1C1CCCC1	none (no result: PG9 binder, NTR1 agonist, MC4R barr agon, MC4R antag cAMP)
CCc1cc(-c2n[nH]c(C)c2Oc2ccc(C(C)C)cc2)c(O)cc1O	NTR1 agonist 64 | NTR1 ag conf inactive
Cc1cccc(NC(=O)c2nc[nH]c2C(=O)N[C@@H](CC(C)C)C(=O)OC(C)(C)C)c1	NTR1 agonist 52 | NTR1 ag conf inactive
Cc1ccc(S(=O)(=O)Nc2ccc3c4c(cccc24)CC3)c(C)c1	NTR1 agonist 41 | NTR1 ag conf inactive
COc1cccc(CN(C)C(=O)c2ccc(S(=O)(=O)Nc3ccccc3F)cc2)c1OC	none
CCCCCOC(=O)C1=C(C)Nc2nnnn2C1c1ccccc1Cl (stereo unspecified)	NTR1 agonist 58 | NTR1 ag conf inactive
CCCCN(C(=O)CSc1nn(-c2ccc(F)cc2)c(=S)s1)c1c(N)n(CCCC)c(=O)[nH]c1=O	none
Cc1nnc(-n2cccc2)s1	none (no result: NTR1 agonist, MC4R barr agon, MC4R antag cAMP)
COC(=O)[C@]12C[C@H](CC(=O)N3CCCC3)C(=O)N(CCc3ccc(OC)c(OC)c3)C1=C[C@H](COCc1ccccc1)O[C@@H]2C	none (no result: PG9 binder, NTR1 agonist, MC4R barr agon, MC4R antag cAMP)
C/C(=N/Nc1cc(-c2ccccc2)nc(-c2ccccc2)n1)c1ccc(O)cc1	NTR1 agonist 54 | NTR1 ag conf 46
O=C(OCC#CCSc1nnc(-c2cccc3ccccc23)o1)C1CCC1	none (no result: PG9 binder, NTR1 agonist, MC4R barr agon, MC4R antag cAMP)
COc1cccc2cc(C(=O)C3=C(O)C(=O)N(Cc4ccco4)C3c3cccnc3)oc12 (stereo unspecified)	MC4R antag cAMP 29 (no result: PG9 binder, NR1D1 modulator) | U2OS cAMP counter 27 | MC4R cAMP antag 44
CC(C)C[C@H](NC(=O)c1[nH]cnc1C(=O)Nc1ccc(Cl)cc1)C(=O)OC(C)(C)C	NTR1 agonist 56 | NTR1 ag conf inactive
O=C1CCCC2=C1[C@@]1(O[C@H]3C=CC=CN23)C(=O)N(c2ccccc2)c2ccccc21	none (no result: NTR1 agonist, MC4R barr agon, MC4R antag cAMP)
